Each structure is given as a SMILES string.

One test concerns HCC827. As to the kind of experiment: Antiproliferative activity against human HCC827 cells assessed as reduction in cell viability incubated for 72 hrs by cell-titer glo assay relative to control. It is filed as functional. Put shortly:
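Cells seeded at 2000 cells/well, dosed next day with a range of concentrations (DMSO 0.2% as control), 72 h exposure, viability read by CellTiter-Glo luminescence. Dose–response curves and GR values derived with the online GR calculator. Two independent experiments, each in technical triplicate.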

The target in test [1] is AP2-associated protein kinase 1 (Homo sapiens) (UniProt Q2M2I8). As to the kind of experiment: Binding affinity to human wild-type AAK1 (G25 to L333 residues) expressed in bacterial expression system assessed as residual binding level at 1 uM by Kinomescan method relative to control. Put shortly: (§1)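 Active-site-directed KinomeScan competition binding panel covering 468 kinases, compound tested at 1 μM. Each readout is the kinase signal remaining with compound, expressed as a percentage of the DMSO control. […]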
AP2-associated protein kinase 1 (Homo sapiens), sequence (Q2M2I8 whole entry, looked up, the tested form may be a part): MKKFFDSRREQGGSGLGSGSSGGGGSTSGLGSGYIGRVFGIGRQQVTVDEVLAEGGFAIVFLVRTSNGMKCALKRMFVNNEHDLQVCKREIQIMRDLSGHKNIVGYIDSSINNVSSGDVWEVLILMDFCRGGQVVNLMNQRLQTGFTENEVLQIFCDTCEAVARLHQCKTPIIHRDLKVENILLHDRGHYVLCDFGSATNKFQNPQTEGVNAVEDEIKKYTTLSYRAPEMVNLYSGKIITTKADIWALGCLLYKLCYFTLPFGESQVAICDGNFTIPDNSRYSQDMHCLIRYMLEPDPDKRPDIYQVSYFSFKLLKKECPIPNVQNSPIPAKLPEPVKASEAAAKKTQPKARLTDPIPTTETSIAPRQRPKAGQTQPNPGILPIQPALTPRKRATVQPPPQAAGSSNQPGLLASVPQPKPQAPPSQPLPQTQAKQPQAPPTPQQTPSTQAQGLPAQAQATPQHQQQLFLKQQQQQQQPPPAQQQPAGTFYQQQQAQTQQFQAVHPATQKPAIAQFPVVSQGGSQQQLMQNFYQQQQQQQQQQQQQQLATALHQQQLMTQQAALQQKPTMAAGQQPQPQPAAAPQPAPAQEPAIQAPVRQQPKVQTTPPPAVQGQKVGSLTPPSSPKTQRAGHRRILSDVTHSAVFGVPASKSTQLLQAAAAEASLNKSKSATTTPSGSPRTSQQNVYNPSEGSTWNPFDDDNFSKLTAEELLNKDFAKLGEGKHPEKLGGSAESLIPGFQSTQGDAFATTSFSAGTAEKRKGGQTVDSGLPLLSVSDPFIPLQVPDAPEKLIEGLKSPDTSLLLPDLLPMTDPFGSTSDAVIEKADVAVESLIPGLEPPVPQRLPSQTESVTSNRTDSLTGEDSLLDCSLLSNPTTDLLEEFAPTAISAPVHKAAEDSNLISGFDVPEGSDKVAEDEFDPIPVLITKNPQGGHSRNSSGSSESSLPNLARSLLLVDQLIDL

Test [2] concerns Tyrosine-protein kinase ABL1 (Homo sapiens), P00519 [F317L]. As to the kind of experiment: Binding affinity to human phosphorylated ABL1 F317L mutant (S229 to K512 residues) expressed in mammalian expression system assessed as residual binding level at 1 uM by Kinomescan method relative to control. The gist of the method: (§2)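 KinomeScan active site-directed competition binding panel (468 kinases), compound tested at 1 μM. Result expressed as remaining kinase signal versus DMSO control (percent of control).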

The target of test [3] is RAC-beta serine/threonine-protein kinase (Homo sapiens) (UniProt P31751). Description: Binding affinity to wild-type human partial length AKT2 expressed in bacterial expression system assessed as residual binding level at 1 uM by Kinomescan method relative to control.
Test [4] has as its target Casein kinase I isoform epsilon (Homo sapiens) (UniProt P49674). As to the kind of experiment: Binding affinity to wild-type human full length CSNK1E (M1 to K416 residues) expressed in bacterial expression system assessed as residual binding level at 1 uM by Kinomescan method relative to control. The gist of the method:
as §1

The target in test [5] is Serine/threonine-protein kinase DCLK3 (Homo sapiens) (UniProt Q9C098). As to the kind of experiment: Binding affinity to wild-type human partial length DCAMKL3 (E140 to V628 residues) expressed in bacterial expression system assessed as residual binding level at 1 uM by Kinomescan method relative to control.
For test [6], the system named is Epidermal growth factor receptor (Homo sapiens), P00533 [UNDEFINED MUTATION]. Description: Binding affinity to human partial length EGFR L747-E749del/A750P mutant expressed in bacterial expression system assessed as residual binding level at 1 uM by Kinomescan method relative to control. Put shortly: as §2
The target in test [7] is Tyrosine-protein kinase Fyn (Homo sapiens) (UniProt P06241). Description: Binding affinity to wild-type human partial length FYN (T243 to L534 residues) expressed in bacterial expression system assessed as residual binding level at 1 uM by Kinomescan method relative to control. The gist of the method: (§3)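 Active-site-directed competition binding panel of 468 kinases (KinomeScan), compound at 1 μM. The read-out is kinase remaining bound, given as a percentage of the DMSO control. […]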
Tyrosine-protein kinase Fyn (Homo sapiens), sequence (P06241 2-537 limits assumed): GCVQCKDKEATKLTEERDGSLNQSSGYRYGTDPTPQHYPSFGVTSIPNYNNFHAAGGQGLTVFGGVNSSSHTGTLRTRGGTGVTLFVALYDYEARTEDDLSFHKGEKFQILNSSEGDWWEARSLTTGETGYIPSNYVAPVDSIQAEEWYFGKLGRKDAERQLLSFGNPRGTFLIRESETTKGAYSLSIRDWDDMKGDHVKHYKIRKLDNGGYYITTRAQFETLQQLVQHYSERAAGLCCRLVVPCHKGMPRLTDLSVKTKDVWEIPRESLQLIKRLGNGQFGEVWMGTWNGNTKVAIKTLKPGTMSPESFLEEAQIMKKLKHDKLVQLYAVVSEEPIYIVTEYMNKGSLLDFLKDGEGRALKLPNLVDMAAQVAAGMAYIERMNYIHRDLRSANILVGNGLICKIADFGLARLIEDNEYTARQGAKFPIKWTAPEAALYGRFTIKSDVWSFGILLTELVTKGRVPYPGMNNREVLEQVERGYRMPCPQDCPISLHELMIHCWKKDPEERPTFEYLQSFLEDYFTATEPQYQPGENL

In test [8] the target is Interleukin-1 receptor-associated kinase 1 (Homo sapiens) (UniProt P51617). Description: Binding affinity to wild-type human partial length IRAK1 (R194 to S712 residues) expressed in mammalian expression system assessed as residual binding level at 1 uM by Kinomescan method relative to control.
The subject of test [9] is Mast/stem cell growth factor receptor Kit (Homo sapiens), P10721 [V559D]. As to the kind of experiment: Binding affinity to human partial length KIT V559D mutant (Y545 to D952 residues) expressed in bacterial expression system assessed as residual binding level at 1 uM by Kinomescan method relative to control. The gist of the method:
as §2

The target in test [10] is Serine/threonine-protein kinase LATS1 (Homo sapiens) (UniProt O95835). As to the kind of experiment: Binding affinity to wild-type human partial length LATS1 (Q678 to V1130 residues) expressed in bacterial expression system assessed as residual binding level at 1 uM by Kinomescan method relative to control.
The target of test [11] is Dual specificity mitogen-activated protein kinase kinase 7 (Homo sapiens) (UniProt O14733). As to the kind of experiment: Binding affinity to wild-type human full length MKK7 (M1 to R419 residues) expressed in mammalian expression system assessed as residual binding level at 1 uM by Kinomescan method relative to control. The gist of the method:
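KinomeScan, an active site-directed competition binding panel of 468 kinases. The test compound was at 1 μM. The readout is remaining kinase binding as a percentage of the DMSO control. Scores above 35% were treated as weak binding and not listed.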

Test [12] concerns the target Myosin light chain kinase, smooth muscle (Homo sapiens) (UniProt Q15746). As to the kind of experiment: Binding affinity to wild-type human full length MYLK (M854 to E1845 residues) expressed in mammalian expression system assessed as residual binding level at 1 uM by Kinomescan method relative to control. Put shortly: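 Active-site-directed competition binding panel (KinomeScan) covering 468 kinases. Test agent was screened at 1 μM. The read-out is the remaining kinase signal expressed relative to a DMSO control. Scores above 35%, taken as weak binding, were not reported.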

The target in test [13] is Serine/threonine-protein kinase Nek9 (Homo sapiens) (UniProt Q8TD19). As to the kind of experiment: Binding affinity to wild-type human partial length NEK9 (P32 to R328 residues) expressed in bacterial expression system assessed as residual binding level at 1 uM by Kinomescan method relative to control.
Serine/threonine-protein kinase Nek9 (Homo sapiens), sequence (Q8TD19 whole entry, the tested form may be a part): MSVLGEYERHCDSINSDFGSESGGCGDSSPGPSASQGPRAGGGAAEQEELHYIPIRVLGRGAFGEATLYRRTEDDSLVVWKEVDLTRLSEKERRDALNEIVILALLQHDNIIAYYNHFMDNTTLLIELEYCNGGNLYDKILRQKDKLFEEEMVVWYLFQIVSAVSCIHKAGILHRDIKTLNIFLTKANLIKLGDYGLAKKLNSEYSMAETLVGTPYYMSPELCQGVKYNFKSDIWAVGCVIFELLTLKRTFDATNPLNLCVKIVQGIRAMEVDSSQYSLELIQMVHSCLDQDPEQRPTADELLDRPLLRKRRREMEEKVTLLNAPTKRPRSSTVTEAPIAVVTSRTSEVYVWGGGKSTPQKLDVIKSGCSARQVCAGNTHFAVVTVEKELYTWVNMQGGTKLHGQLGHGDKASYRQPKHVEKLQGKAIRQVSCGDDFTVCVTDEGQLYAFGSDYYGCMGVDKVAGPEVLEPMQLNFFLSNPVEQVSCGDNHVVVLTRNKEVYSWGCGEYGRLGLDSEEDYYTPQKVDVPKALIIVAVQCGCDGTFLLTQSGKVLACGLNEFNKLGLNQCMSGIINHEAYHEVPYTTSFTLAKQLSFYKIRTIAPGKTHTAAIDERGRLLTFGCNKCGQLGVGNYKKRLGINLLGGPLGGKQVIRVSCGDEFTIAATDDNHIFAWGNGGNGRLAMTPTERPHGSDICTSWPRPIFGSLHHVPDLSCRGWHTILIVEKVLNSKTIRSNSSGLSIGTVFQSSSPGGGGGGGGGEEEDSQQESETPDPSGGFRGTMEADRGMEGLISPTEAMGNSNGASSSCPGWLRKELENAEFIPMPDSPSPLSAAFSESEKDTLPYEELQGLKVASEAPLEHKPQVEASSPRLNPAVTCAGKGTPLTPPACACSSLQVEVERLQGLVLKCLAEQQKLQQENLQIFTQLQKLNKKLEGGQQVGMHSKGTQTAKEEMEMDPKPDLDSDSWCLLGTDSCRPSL
In test [14] the target is Platelet-derived growth factor receptor alpha (Homo sapiens) (UniProt P16234). Description: Binding affinity to wild-type human partial length PDGFRA (V575 to D1002 residues) expressed in mammalian expression system assessed as residual binding level at 1 uM by Kinomescan method relative to control. The gist of the method:
as §3

In test [15] the test system is Phosphatidylinositol 4,5-bisphosphate 3-kinase catalytic subunit alpha isoform (Homo sapiens), P42336 [E542K]. As to the kind of experiment: Binding affinity to human partial length PIK3CA E542K mutant (R108 to N1068 residues) expressed in mammalian expression system assessed as residual binding level at 1 uM by Kinomescan method relative to control. Put shortly: as §2

The target in test [16] is Serine/threonine-protein kinase PknB (Mycobacterium tuberculosis) (UniProt P9WI81). As to the kind of experiment: Binding affinity to wild-type Mycobacterium tuberculosis partial length PKNB (M1 to G279 residues) expressed in mammalian expression system assessed as residual binding level at 1 uM by Kinomescan method relative to control. Put shortly:
as §1

Test [17] deals with Serine/threonine-protein kinase PLK3 (Homo sapiens) (UniProt Q9H4B4). As to the kind of experiment: Binding affinity to wild-type human partial length PLK3 (A42 to L334 residues) expressed in mammalian expression system assessed as residual binding level at 1 uM by Kinomescan method relative to control.
Test [18] deals with Serine/threonine-protein kinase 16 (Homo sapiens) (UniProt O75716). As to the kind of experiment: Binding affinity to wild-type human partial length STK16 (G11 to I305 residues) expressed in bacterial expression system assessed as residual binding level at 1 uM by Kinomescan method relative to control.
For test [19], the target named is Wee1-like protein kinase 2 (Homo sapiens) (UniProt P0C1S8). Description: Binding affinity to wild-type human partial length WEE2 (M204 to K492 residues) expressed in bacterial expression system assessed as residual binding level at 1 uM by Kinomescan method relative to control.
Wee1-like protein kinase 2 (Homo sapiens), sequence (P0C1S8 whole entry, looked up, the tested form may be a part): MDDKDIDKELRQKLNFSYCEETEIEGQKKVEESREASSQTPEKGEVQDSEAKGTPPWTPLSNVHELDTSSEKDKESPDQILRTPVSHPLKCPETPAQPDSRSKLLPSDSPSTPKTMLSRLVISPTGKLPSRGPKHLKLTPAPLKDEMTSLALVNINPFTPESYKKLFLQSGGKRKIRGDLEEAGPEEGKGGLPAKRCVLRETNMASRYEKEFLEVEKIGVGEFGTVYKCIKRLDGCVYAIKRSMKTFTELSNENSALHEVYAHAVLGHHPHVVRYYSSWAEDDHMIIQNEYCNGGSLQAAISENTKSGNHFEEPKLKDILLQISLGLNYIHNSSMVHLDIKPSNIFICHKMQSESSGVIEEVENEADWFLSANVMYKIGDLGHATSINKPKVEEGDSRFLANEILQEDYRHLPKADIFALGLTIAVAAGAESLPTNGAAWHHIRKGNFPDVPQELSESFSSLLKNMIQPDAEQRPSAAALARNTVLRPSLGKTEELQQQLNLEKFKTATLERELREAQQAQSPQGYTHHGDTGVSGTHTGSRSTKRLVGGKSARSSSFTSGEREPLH

Dual specificity mitogen-activated protein kinase kinase 7 (Homo sapiens), sequence (O14733 whole entry, the tested form may be a part): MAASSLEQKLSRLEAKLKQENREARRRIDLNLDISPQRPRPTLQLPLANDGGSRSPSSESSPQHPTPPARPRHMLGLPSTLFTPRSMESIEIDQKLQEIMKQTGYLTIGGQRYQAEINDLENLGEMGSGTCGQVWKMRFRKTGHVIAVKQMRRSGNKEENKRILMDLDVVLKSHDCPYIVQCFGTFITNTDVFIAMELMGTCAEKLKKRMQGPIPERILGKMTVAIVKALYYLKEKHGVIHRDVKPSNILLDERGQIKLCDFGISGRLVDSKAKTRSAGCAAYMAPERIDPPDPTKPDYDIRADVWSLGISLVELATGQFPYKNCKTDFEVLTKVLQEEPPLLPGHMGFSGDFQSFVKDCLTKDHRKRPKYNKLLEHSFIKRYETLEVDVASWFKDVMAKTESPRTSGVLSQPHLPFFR
Casein kinase I isoform epsilon (Homo sapiens), sequence (P49674 whole entry, looked up, the tested form may be a part, canonical isoform): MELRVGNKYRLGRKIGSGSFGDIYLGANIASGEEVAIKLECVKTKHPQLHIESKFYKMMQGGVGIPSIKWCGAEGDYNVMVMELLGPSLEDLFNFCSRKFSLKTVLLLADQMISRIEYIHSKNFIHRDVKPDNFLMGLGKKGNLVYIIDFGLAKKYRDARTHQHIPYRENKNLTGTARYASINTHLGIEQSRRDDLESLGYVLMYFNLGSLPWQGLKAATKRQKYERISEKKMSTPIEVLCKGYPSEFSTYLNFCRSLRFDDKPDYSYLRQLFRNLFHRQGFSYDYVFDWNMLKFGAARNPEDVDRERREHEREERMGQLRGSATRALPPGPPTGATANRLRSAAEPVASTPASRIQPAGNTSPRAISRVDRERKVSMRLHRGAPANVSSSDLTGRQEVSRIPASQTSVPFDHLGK
Platelet-derived growth factor receptor alpha (Homo sapiens), sequence (P16234 whole entry, the tested form may be a part): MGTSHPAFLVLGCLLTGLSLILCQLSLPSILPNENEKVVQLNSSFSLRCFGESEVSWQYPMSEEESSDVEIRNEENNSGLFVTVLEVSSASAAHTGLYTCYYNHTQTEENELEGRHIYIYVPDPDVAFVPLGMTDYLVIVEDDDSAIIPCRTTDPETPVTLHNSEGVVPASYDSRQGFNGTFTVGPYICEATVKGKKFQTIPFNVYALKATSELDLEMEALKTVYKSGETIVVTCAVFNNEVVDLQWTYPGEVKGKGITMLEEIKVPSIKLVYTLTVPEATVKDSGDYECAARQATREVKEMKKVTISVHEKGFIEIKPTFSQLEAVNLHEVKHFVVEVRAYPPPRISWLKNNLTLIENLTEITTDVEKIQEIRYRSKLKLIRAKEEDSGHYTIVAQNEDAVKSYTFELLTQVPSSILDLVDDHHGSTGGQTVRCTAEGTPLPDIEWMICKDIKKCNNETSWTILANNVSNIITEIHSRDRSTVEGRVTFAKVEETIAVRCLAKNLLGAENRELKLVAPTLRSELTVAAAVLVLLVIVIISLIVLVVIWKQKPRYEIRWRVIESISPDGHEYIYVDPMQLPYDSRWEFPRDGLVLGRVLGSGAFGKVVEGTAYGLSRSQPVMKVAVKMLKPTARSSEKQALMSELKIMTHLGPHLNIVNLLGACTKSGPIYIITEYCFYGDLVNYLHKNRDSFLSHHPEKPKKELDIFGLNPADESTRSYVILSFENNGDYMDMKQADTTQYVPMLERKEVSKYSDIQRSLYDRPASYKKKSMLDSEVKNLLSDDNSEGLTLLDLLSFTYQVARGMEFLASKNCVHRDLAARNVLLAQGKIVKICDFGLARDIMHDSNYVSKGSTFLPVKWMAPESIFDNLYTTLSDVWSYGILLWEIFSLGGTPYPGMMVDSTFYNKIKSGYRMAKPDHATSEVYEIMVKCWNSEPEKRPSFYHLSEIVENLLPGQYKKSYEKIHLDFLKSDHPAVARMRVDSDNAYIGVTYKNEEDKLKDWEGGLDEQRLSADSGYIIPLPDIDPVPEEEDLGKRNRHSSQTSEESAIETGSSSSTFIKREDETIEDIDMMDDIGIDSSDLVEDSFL

Consider `C=CC(=O)Nc1ccccc1Nc1nc(Nc2ccc(N3CCN(C)CC3)cc2)ncc1C(=O)Nc1c(C)cccc1Cl`, for which the Emax in the test with HCC827 is listed as -0.6. Besides, the Activity in test [1] came to 100%; in [2], 1.3%; in [3], 100%; in test [4] it was 100%; in test [5], 100%; in test [6], 66%. For the same molecule, the Activity was found to be 2% in test [7]; 100% in test [8]; 21% in [9]; 100% in test [10]; 96% in [11]; 100% in test [12]. Also, the Activity in test [13] was 100%; in test [14], 90%; in test [15], 100%; in test [16], 100%; in [17], 100%; in [18] it was 100%. Besides, the Activity in test [19] worked out at 100%.

Values taken from ChEMBL document CHEMBL4354843, “Structure-Based Design of a Potent and Selective Covalent Inhibitor for SRC Kinase That Targets a P-Loop Cysteine” (J Med Chem, 2020).
